# Legend:
# [1] = Aqueous solubility of the compound at pH 7.8 by UV spectroscopic analysis; format: physicochemical; settings: aqueous solution
# Outline: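 Excess solid (10 mg) shaken in buffer at pH 6.9 or 7.8, 37 °C. The filtrate was diluted into the linear calibration range and dissolved drug measured by UV absorbance at λmax 272 nm. Values are the average of at least three agreeing independent measurements.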
# [2] = system: PC-3; experiment: Growth inhibition of human PC3 cells after 48 hrs by sulforhodamine B assay; format: functional; settings: PC-3, 48 h
# Outline: (§1)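 NCI five-dose screen on the full 60-cell-line panel. Cells were given 10-fold dilutions from 10^-4 to 10^-8 M with continuous 48 h exposure, and growth was read by SRB staining. Percent growth was taken from time-zero, control and treated absorbances. GI50, TGI and LC50 were then derived, the GI50 being the concentration that gives a 50% lower net protein increase than control.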
# [3] = system: SN12C; experiment: Growth inhibition of human SN12C cells after 48 hrs by sulforhodamine B assay; format: functional; outline: as §1
# [4] = system: RXF 393; experiment: Growth inhibition of human RXF393 cells after 48 hrs by sulforhodamine B assay; format: functional; settings: RXF 393, 48 h; outline: as §1
# [5] = system: OVCAR-8; experiment: Growth inhibition of human OVCAR8 cells after 48 hrs by sulforhodamine B assay; format: functional; settings: OVCAR-8, 48 h; outline: as §1
# [6] = system: M14; experiment: Growth inhibition of human M14 cells after 48 hrs by sulforhodamine B assay; format: functional; settings: M14, 48 h
# Outline: (§2)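 NCI 60-panel five-dose test at 10-fold dilutions, 10^-4 to 10^-8 M, with 48 h continuous exposure and SRB protein read-out. Percent growth derived from time-zero, untreated-control and treated absorbances. GI50 is the concentration where [(Ti-Tz)/(C-Tz)]×100 = 50. TGI is taken at Ti = Tz. LC50 is taken at [(Ti-Tz)/Tz]×100 = -50.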
# [7] = system: SNB-75; experiment: Growth inhibition of human SNB75 cells after 48 hrs by sulforhodamine B assay; format: functional; settings: SNB-75, 48 h
# Outline: (§3)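 NCI 60-cell panel, five concentrations (10-fold dilutions, 0.01–100 µM), 48 h continuous exposure; SRB protein stain read spectrophotometrically. Percent growth from time-zero, untreated-control and treated absorbances. GI50 is the concentration giving 50% lower net protein increase than control. Values beyond the tested range are reported as more or less than the highest or lowest concentration.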
# [8] = system: SF-295; experiment: Growth inhibition of human SF295 cells after 48 hrs by sulforhodamine B assay; format: functional; settings: SF-295, 48 h; outline: as §1
# [9] = system: SW-620; experiment: Growth inhibition of human SW620 cells after 48 hrs by sulforhodamine B assay; format: functional; settings: SW-620, 48 h; outline: as §3
# [10] = system: HT-29; experiment: Growth inhibition of human HT-29 cells after 48 hrs by sulforhodamine B assay; format: functional; settings: HT-29, 48 h; outline: as §2
# [11] = system: HCT-116; experiment: Growth inhibition of human HCT116 cells after 48 hrs by sulforhodamine B assay; format: functional; settings: HCT-116, 48 h; outline: as §2
# [12] = system: SR; experiment: Growth inhibition of human SR cells after 48 hrs by sulforhodamine B assay; format: functional; outline: as §3
# [13] = system: MOLT-4; experiment: Growth inhibition of human MOLT4 cells after 48 hrs by sulforhodamine B assay; format: functional; settings: MOLT-4, 48 h; outline: as §1
# [14] = system: MDA-MB-231; experiment: Growth inhibition of human MDA-MB-231 cells assessed as cell growth at 10^-5 M after 48 hrs by sulforhodamine B assay; format: functional; settings: MDA-MB-231, 48 h, read-out: Activity
# Outline: (§4)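 NCI 60-cell-line primary one-dose screen. Cells were exposed to a single 10^-5 M concentration for 48 h. The end point was sulforhodamine B protein staining, read spectrophotometrically. Results are reported as percent growth of treated cells relative to untreated control cells.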
# [15] = system: MCF7; experiment: Growth inhibition of human MCF7 cells assessed as cell growth at 10^-5 M after 48 hrs by sulforhodamine B assay; format: functional; settings: MCF7, 48 h, read-out: Activity
# Outline: (§5)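 NCI 60-cell-line primary screen. Single concentration of 10^-5 M, 48 h incubation. End point by sulforhodamine B protein staining read spectrophotometrically. Reported as percent growth of treated cells relative to untreated control cells.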
# [16] = system: TK-10; experiment: Growth inhibition of human TK10 cells assessed as cell growth at 10^-5 M after 48 hrs by sulforhodamine B assay; format: functional; settings: TK-10, 48 h, read-out: Activity
# Outline: (§6)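 NCI primary one-dose screen: single concentration of 10^-5 M added to culture, 48 h incubation, SRB protein-dye endpoint. Percent growth of treated cells measured spectrophotometrically against untreated controls.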
# [17] = system: OVCAR-5; experiment: Growth inhibition of human OVCAR5 cells assessed as cell growth at 10^-5 M after 48 hrs by sulforhodamine B assay; format: functional; settings: OVCAR-5, 48 h, read-out: Activity; outline: as §4
# [18] = system: UACC-62; experiment: Growth inhibition of human UACC62 cells assessed as cell growth at 10^-5 M after 48 hrs by sulforhodamine B assay; format: functional; settings: UACC-62, 48 h, read-out: Activity; outline: as §6
# [19] = system: M14; experiment: Growth inhibition of human M14 cells assessed as cell growth at 10^-5 M after 48 hrs by sulforhodamine B assay; format: functional; settings: M14, 48 h, read-out: Activity; outline: as §5
# [20] = system: SNB-75; experiment: Growth inhibition of human SNB75 cells assessed as cell growth at 10^-5 M after 48 hrs by sulforhodamine B assay; format: functional; settings: SNB-75, 48 h, read-out: Activity; outline: as §6
# [21] = system: SF-295; experiment: Growth inhibition of human SF295 cells assessed as cell growth at 10^-5 M after 48 hrs by sulforhodamine B assay; format: functional; settings: SF-295, 48 h, read-out: Activity; outline: as §4
# [22] = system: HCT-15; experiment: Growth inhibition of human HCT15 cells assessed as cell growth at 10^-5 M after 48 hrs by sulforhodamine B assay; format: functional; settings: HCT-15, 48 h, read-out: Activity; outline: as §5
# [23] = system: NCI-H322M; experiment: Growth inhibition of human NCI-H322M cells assessed as cell growth at 10^-5 M after 48 hrs by sulforhodamine B assay; format: functional; settings: read-out: Activity; outline: as §4
# [24] = system: HOP-62; experiment: Growth inhibition of human HOP62 cells assessed as cell growth at 10^-5 M after 48 hrs by sulforhodamine B assay; format: functional; settings: HOP-62, 48 h, read-out: Activity; outline: as §5
# [25] = system: RPMI-8226; experiment: Growth inhibition of human RPMI8226 cells assessed as cell growth at 10^-5 M after 48 hrs by sulforhodamine B assay; format: functional; settings: RPMI-8226, 48 h, read-out: Activity; outline: as §4
# [26] = read-out: LC50 (the source's name)
smiles,measurement,setting,value
O=C(CN1CCN(c2cc3c(cc2F)c(=O)c(C(=O)O)cn3C2CC2)CC1)Nc1ccc(C(=O)/C=C/c2ccccc2)cc1,solubility,[1],2.53 µg/mL
same,GI50,[2],3.16 µM
same,LC50,[2],> 100 µM
same,TGI,[2],> 100 µM
same,GI50,[3],3.02 µM
same,"LC50 (lethal concentration, 50% net cell kill)",[3],> 100 µM
same,TGI,[3],> 100 µM
same,GI50,[4],2500 nM
same,TGI,[4],> 100 µM
same,CC50,[4]; [26],> 100 µM
same,GI50,[5],3.07 µM
same,TGI,[5],> 100 µM
same,CC50,[5]; [26],> 100 µM
same,GI50,[6],5.22 µM
same,LC50 (concentration giving 50% net cell kill),[6],> 100 µM
same,TGI,[6],> 100 µM
same,GI50,[7],3.22 µM
same,TGI,[7],> 100 µM
same,CC50,[7]; [26],> 100 µM
same,GI50,[8],2110 nM
same,LC50 (concentration giving 50% net cell kill),[8],> 100 µM
same,TGI,[8],6.25 µM
same,GI50,[9],3.8 µM
same,TGI,[9],> 100 µM
same,CC50,[9]; [26],> 100 µM
same,GI50,[10],2990 nM
same,TGI,[10],10.3 µM
same,CC50,[10]; [26],> 100 µM
same,GI50,[11],660 nM
same,LC50,[11],9.55 µM
same,TGI,[11],2680 nM
same,GI50,[12],1540 nM
same,LC50 (concentration killing 50% of cells),[12],> 100 µM
same,TGI,[12],6.1 µM
same,GI50,[13],5.13 µM
same,TGI,[13],> 100 µM
same,CC50,[13]; [26],> 100 µM
same,growth at 10 µM,[14],55.1%
same,growth at 10 µM,[15],12.5%
same,growth at 10 µM,[16],39.9%
same,growth at 10 µM,[17],82.6%
same,growth at 10 µM,[18],35.5%
same,growth at 10 µM,[19],31.9%
same,growth at 10 µM,[20],61.8%
same,growth at 10 µM,[21],15.2%
same,growth at 10 µM,[22],56.8%
same,growth at 10 µM,[23],73.7%
same,growth at 10 µM,[24],59.4%
same,growth at 10 µM,[25],2.45%
